Screens from PubChem BioAssay.
In the library only some 2.8% were active in any assay of this set; here they are far more common.
NPY-Y1 antag: blocks the human neuropeptide Y Y1 receptor; P25929; HEK293-CNG Y1 cells, membrane potential fluorescence; NPY at EC95, then isoproterenol; inhibition, % at 3.6 µM; 1% of 200,000 active; AID 1040;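 active = inhibition above the campaign mean inhibition of all tested compounds plus 3 SD, cut at about 20% in these data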
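Material: HEK293 Y1/CNG channel cell line; also added: NPY (25 nM), isoproterenol (1 µM), Ro 20-1724 (25 µM); doses: one concentration, 3.6 µM, in 0.4% DMSO; schedule: compound incubation 1 h at room temperature, readout 45 min post-stimulation; technique: membrane potential fluorescence; measure: fluorescence ratio normalized to % inhibition between controls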
NPY-Y2 antag: blocks the human neuropeptide Y Y2 receptor; P49146; NPY-Y2 expressing cells, antagonist mode; inhibition, % at 2.7 µM; AID 793; 0.99% of 140,000 active; in the data active = inhibition above about 17%
NPY-Y1 PAM-ag: potentiators or agonists of human neuropeptide Y receptor Y1. 0.37% of 220,000 active. activation, % at 3.6 µM. NPY-Y1 expressing cells, potentiator/agonist activation; in the data active = activation above about 33%, passing the limit was not always enough;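 also: cells stimulated with NPY at EC10 then isoproterenol at EC100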
EP2 mod: modulates human prostaglandin E2 receptor EP2 signaling; P43116; EP2-expressing cells, cAMP HTRF FRET, PGE2 co-stimulation; induction, % at 25 µM; 0.83% of 260,000 active; AID 940;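 active = compounds whose cAMP rise, as percent of the full-agonist control response, exceeds 60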;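 also: rat C6 glioma line stably carrying human EP2 under a CMV promoter; the protocol text gives 20 µM as final concentration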
Target sequence (P43116 whole entry, looked up): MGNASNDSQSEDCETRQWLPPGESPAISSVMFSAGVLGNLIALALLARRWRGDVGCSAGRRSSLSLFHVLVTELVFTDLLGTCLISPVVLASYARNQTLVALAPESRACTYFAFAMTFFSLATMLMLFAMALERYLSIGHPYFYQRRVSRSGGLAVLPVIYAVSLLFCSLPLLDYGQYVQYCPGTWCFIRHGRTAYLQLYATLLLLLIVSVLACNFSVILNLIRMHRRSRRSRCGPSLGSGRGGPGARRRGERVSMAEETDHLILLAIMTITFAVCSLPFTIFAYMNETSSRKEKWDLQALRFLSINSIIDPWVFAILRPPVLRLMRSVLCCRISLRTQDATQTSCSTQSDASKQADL
PGE2 EP2 inh: inhibitors of human EP2 prostaglandin E2 receptor; P43116; C6 glioma cells expressing human EP2, cAMP TR-FRET; cells stimulated with saturating PGE2; inhibition, % at 25 µM; 0.52% of 260,000 active; AID 1422;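 active = percent inhibition above 40 after rounding to a whole number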;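 also: rat C6 glioma host cells with rolipram phosphodiesterase inhibitor present; the protocol text gives 20 µM as final concentration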
NPY-Y2 PAM-ag: potentiators or agonists of human neuropeptide Y receptor Y2 | AID 1359 | cells expressing NPY-Y2, potentiator/agonist read-out | 0.45% of 220,000 active | activation, % at 3.6 µM | P49146; in the data active = activation above about 27%;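 also: cells stimulated with NPY near EC25 plus isoproterenol at EC100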
NPY-Y2 confirm: human NPY-Y2 potentiation or agonism, confirmation | AID 1539 | activation, % at 3.6 µM | 20% of 450 active | cell-based NPY-Y2 potentiator/agonist assay | shares compounds with NPY-Y2 PAM-ag; in the data active = activation above about 33%
NPY-Y1 potentiator: potentiates or activates NPY-Y1, counter-screen for NPY-Y2 hits. shares compounds with NPY-Y2 PAM-ag. Y1 HEK293-CNG cells, membrane potential fluorescence. activation, % at 3.6 µM. 20% of 450 active. AID 1651; in the data active = activation above about 45%;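 also: cells stimulated with submaximal NPY then isoproterenol with phosphodiesterase inhibitor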
NPY-Y1 ag 2: human NPY-Y1 agonism as NPY-Y2 potentiator counter-screen | shares compounds with NPY-Y2 PAM-ag | HEK293 Y1-CNGC, membrane potential fluorescence | activation, % at 3.6 µM | 37% of 450 active;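 active = activation above the mean of DMSO-only control wells plus 3 SD, cut at about 18% in these data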;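 also: cells stimulated with 1 µM isoproterenol plus the PDE inhibitor Ro 20-1724; Y1 agonists lower the membrane potential dye signal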
CNGC inh: counter-screen for NPY-Y2 potentiators: inhibitors of CNG channel activity | shares compounds with NPY-Y2 PAM-ag | HEK293-CNG parental, isoproterenol cAMP, membrane potential fluorescence | inhibition, % at 3.6 µM | 32% of 450 active | AID 1703;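 active = inhibition above the control-well mean plus 3 SD of those wells, cut at about 22% in these data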
NPY-Y2 ag 2: activates human NPY-Y2 receptor in potentiator counter-screen; shares compounds with NPY-Y2 PAM-ag; HEK293 Y2/CNGC cells, membrane potential fluorescence, agonist mode; activation, % at 3.6 µM; 56% of 450 active; AID 1710;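 active = activation above the mean of solvent-only control wells plus 3 SD, cut at about 10% in these data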;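 also: cells stimulated by isoproterenol with no NPY added so direct agonism is tested; agonism lowers probe fluorescence through less cAMP and CNG channel opening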
Hits are given with their value.

Results for Cc1ccc2[nH]c(=O)c(CN(C3CCCCC3)S(=O)(=O)c3cccc4nsnc34)cc2c1 ?
EP2 mod: inactive; PGE2 EP2 inh: inactive

Results for CC(=O)N(Cc1ccc(F)cc1)C1=C(NCc2ccccc2)C(=O)c2ccccc2C1=O ?
NPY-Y1 antag: inactive; NPY-Y2 antag: inactive; NPY-Y1 PAM-ag: inactive; EP2 mod: inactive; NPY-Y2 PAM-ag: 37.6; NPY-Y2 confirm: inactive; NPY-Y1 potentiator: inactive; NPY-Y1 ag 2: inactive; CNGC inh: inactive; NPY-Y2 ag 2: 10.3

How did O=C(NCc1ccccc1Cl)NCc1ccccc1Cl do in these assays?
NPY-Y1 PAM-ag: inactive; EP2 mod: inactive; PGE2 EP2 inh: inactive; NPY-Y2 PAM-ag: 99; NPY-Y2 confirm: inactive; NPY-Y1 potentiator: inactive; NPY-Y1 ag 2: inactive; CNGC inh: inactive; NPY-Y2 ag 2: inactive

How did CCCNC(=O)c1cnn2c(C(F)F)cc(-c3ccc(OC)cc3)nc12 do in these assays?
EP2 mod: inactive; PGE2 EP2 inh: inactive

How did COc1ccccc1NS(=O)(=O)c1cccc(-n2c(O)c(C=Nc3ccccc3C(=O)O)c3ccccc3c2=O)c1 do in these assays?
NPY-Y1 PAM-ag: inactive; EP2 mod: inactive; PGE2 EP2 inh: inactive; NPY-Y2 PAM-ag: 45.0; NPY-Y2 confirm: inactive; NPY-Y1 potentiator: inactive; NPY-Y1 ag 2: 34.3; CNGC inh: inactive; NPY-Y2 ag 2: 30.1

How did Cc1nc(SCC(=O)N(C(C)C)C(C)C)c2c(C)c(C)sc2n1 do in these assays?
EP2 mod: inactive; PGE2 EP2 inh: inactive

How did Nc1nc(N2CCCCC2)nc2ccccc12 do in these assays?
NPY-Y1 antag: inactive; NPY-Y2 antag: inactive; NPY-Y1 PAM-ag: inactive; EP2 mod: inactive; NPY-Y2 PAM-ag: 54.5; NPY-Y2 confirm: 71.5; NPY-Y1 potentiator: 79.2; NPY-Y1 ag 2: 43.6; CNGC inh: 40.1; NPY-Y2 ag 2: 71.6

How did O=C(CN(c1cccc(C(F)(F)F)c1)S(=O)(=O)c1ccc(Cl)c([N+](=O)[O-])c1)NCc1ccc(F)cc1 do in these assays?
NPY-Y1 antag: inactive; NPY-Y2 antag: inactive; NPY-Y1 PAM-ag: inactive; EP2 mod: inactive; PGE2 EP2 inh: inactive; NPY-Y2 PAM-ag: 36; NPY-Y2 confirm: 68; NPY-Y1 potentiator: 85; NPY-Y1 ag 2: 85; CNGC inh: 64; NPY-Y2 ag 2: 79

Results for COc1ccc(-c2nnn(CC(=O)Nc3ccc(C(C)C)cc3)n2)cc1OC ?
EP2 mod: inactive; PGE2 EP2 inh: inactive

How did Cc1cc(CN(C)C(=O)c2cc(COc3ccc4ncccc4c3)on2)on1 do in these assays?
NPY-Y1 antag: inactive; NPY-Y1 PAM-ag: inactive; EP2 mod: inactive; PGE2 EP2 inh: inactive; NPY-Y2 PAM-ag: 37.9; NPY-Y2 confirm: inactive; NPY-Y1 potentiator: inactive; NPY-Y1 ag 2: inactive; CNGC inh: inactive; NPY-Y2 ag 2: inactive

How did Clc1ccc(-c2ccc(-c3nn4c(-c5ccco5)nnc4s3)o2)cc1 do in these assays?
NPY-Y1 antag: inactive; NPY-Y2 antag: inactive; NPY-Y1 PAM-ag: inactive; PGE2 EP2 inh: inactive; NPY-Y2 PAM-ag: inactive

What do the screens show for `CCCCNS(=O)(=O)c1ccc(NC(=O)C(Sc2ccccc2)c2ccccc2)cc1` (stereo not drawn)?
NPY-Y1 antag: inactive; NPY-Y2 antag: inactive; NPY-Y1 PAM-ag: inactive; EP2 mod: inactive; PGE2 EP2 inh: inactive; NPY-Y2 PAM-ag: 29.3; NPY-Y2 confirm: inactive; NPY-Y1 potentiator: inactive; NPY-Y1 ag 2: 20.0; CNGC inh: 24.9; NPY-Y2 ag 2: 25.4
